Assay results published in ChEMBL document CHEMBL1770063, “Synthesis and cytotoxic activity of benzo[a]acronycine and benzo[b]acronycine substituted on the A ring” (Eur J Med Chem, 2011).

How the values were obtained:
[1] = Cytotoxicity against human KB-3-1 cells after 96 hrs by MTA assay; type: functional, cell-based; details: KB 3-1, 96 h
In short: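 KB-3-1 cells grown in DMEM with 10% fetal calf serum, 2 mM L-glutamine, penicillin/streptomycin, 10 mM HEPES (pH 7.4). Exposed to nine serial drug dilutions in triplicate for 96 h (four doubling times); microculture tetrazolium read-out. IC50 is the concentration reducing optical density by 50% relative to untreated controls.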

L1210 = test: Cytotoxicity against mouse L1210 cells after 48 hrs by MTA assay; type: functional, cell-based; details: L1210, 48 h
In short: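 L1210 cells maintained in RPMI 1640 plus 10% fetal calf serum, 2 mM L-glutamine, penicillin/streptomycin and 10 mM HEPES (pH 7.4). Drug given at nine serial dilutions, triplicate, for 48 h (four doubling times), then tetrazolium microculture assay. IC50 is the concentration giving 50% lower optical density than untreated controls.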

CC1(C)C=Cc2c(cc(O)c3c(=O)c4c(ccc5cc(Br)ccc54)[nH]c23)O1
IC50 [1]: 1700 nM | IC50 (L1210): 3400 nM

C#CC(C)(C)Oc1cc(O)c2c(=O)c3c4ccc(Br)cc4ccc3n3c2c1C(C)(C)C3=C
IC50 [1]: 37100 nM | IC50 (L1210): 51100 nM

C=C1n2c3ccc4cc(Br)ccc4c3c(=O)c3c(O)cc(O)c(c32)C1(C)C
IC50 [1]: 2500 nM | IC50 (L1210): 7300 nM

COc1cc2c(c3c1c(=O)c1c4ccc(Br)cc4ccc1n3C)C=CC(C)(C)O2
IC50 [1]: 1300 nM | IC50 (L1210): 490 nM

Cn1c2cc3ccc(Br)cc3cc2c(=O)c2c(O)cc3c(c21)C=CC(C)(C)O3
IC50 [1]: 14300 nM | IC50 (L1210): 645 nM

COc1cc2c(c3c1c(=O)c1cc4cc(Br)ccc4cc1n3C)C=CC(C)(C)O2
IC50 [1]: 9900 nM | IC50 (L1210): 2200 nM

COc1cc2c(c3c1c(=O)c1cc4ccccc4cc1n3C)[C@H]1OC(=O)O[C@H]1C(C)(C)O2 (racemic)
IC50 (L1210): 16 nM

COc1cc2c(c3c1c(=O)c1c4ccc(Br)cc4ccc1n3C)[C@@H](O)[C@@H](O)C(C)(C)O2 (racemic)
IC50 [1]: 5500 nM | IC50 (L1210): 7600 nM

COc1cc2c(c3c1c(=O)c1c4ccc(Br)cc4ccc1n3C)[C@@H](OC(C)=O)[C@@H](OC(C)=O)C(C)(C)O2 (racemic)
IC50 [1]: 40 nM | IC50 (L1210): 400 nM

COc1cc2c(c3c1c(=O)c1c4ccc(Br)cc4ccc1n3C)[C@H]1OC(=O)O[C@H]1C(C)(C)O2 (racemic)
IC50 [1]: 15 nM | IC50 (L1210): 80 nM

COc1cc2c(c3c1c(=O)c1cc4cc(Br)ccc4cc1n3C)[C@@H](O)[C@@H](O)C(C)(C)O2 (racemic)
IC50 [1]: 36300 nM | IC50 (L1210): 225 nM

COc1cc2c(c3c1c(=O)c1cc4cc(Br)ccc4cc1n3C)[C@@H](OC(C)=O)[C@@H](OC(C)=O)C(C)(C)O2 (racemic)
IC50 [1]: 115 nM | IC50 (L1210): 600 nM

COc1cc2c(c3c1c(=O)c1cc4cc(Br)ccc4cc1n3C)[C@H]1OC(=O)O[C@H]1C(C)(C)O2 (racemic)
IC50 [1]: 11 nM | IC50 (L1210): 34 nM

COc1cc2c(c3c1c(=O)c1c4ccccc4ccc1n3C)[C@@H](OC(C)=O)[C@@H](OC(C)=O)C(C)(C)O2 (racemic)
IC50 [1]: 140 nM | IC50 (L1210): 730 nM

COc1cc2c(c3c1c(=O)c1c4ccccc4ccc1n3C)[C@H]1OC(=O)O[C@H]1C(C)(C)O2 (racemic)
IC50 [1]: 15 nM | IC50 (L1210): 59 nM

COc1cc2c(c3c1c(=O)c1cc4ccccc4cc1n3C)[C@@H](OC(C)=O)[C@@H](OC(C)=O)C(C)(C)O2 (racemic)
IC50 [1]: 95 nM

COc1cc2c(c3c1c(=O)c1c4ccccc4ccc1n3C)C=CC(C)(C)O2 [BENZO[A]ACRONYCINE]
IC50 [1]: 8600 nM

COc1cc2c(c3c1c(=O)c1cc4ccccc4cc1n3C)C=CC(C)(C)O2 [BENZO[B]ACRONYCINE]
IC50 [1]: 3400 nM
